Columns and labels:
[1] = target: T1, Gonadotropin-releasing hormone receptor (Homo sapiens, UniProt P30968); experiment: Displacement of [125I]-D-Tyr6-His5-GnRH from recombinant human GnRH receptor expressed in HEK293 cell membrane measured after 16 to 19 hrs by gamma counting method; type: cell membranes
T1 sequence (P30968 whole entry): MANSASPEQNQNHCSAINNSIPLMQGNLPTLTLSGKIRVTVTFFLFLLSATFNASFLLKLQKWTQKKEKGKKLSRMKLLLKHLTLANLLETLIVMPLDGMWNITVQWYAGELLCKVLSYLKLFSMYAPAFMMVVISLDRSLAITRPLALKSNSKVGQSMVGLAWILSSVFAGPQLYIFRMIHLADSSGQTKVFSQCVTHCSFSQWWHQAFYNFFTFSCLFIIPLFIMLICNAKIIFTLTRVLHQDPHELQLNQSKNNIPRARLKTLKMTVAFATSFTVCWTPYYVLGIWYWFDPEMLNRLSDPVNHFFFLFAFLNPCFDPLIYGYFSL
Outline: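 Membranes from HEK 293 cells stably expressing human GnRH-R were incubated with 100,000-120,000 cpm [¹²⁵I]-D-Tyr⁶-His⁵-GnRH plus increasing conjugate concentrations. Buffer was 25 mM HEPES, 1 mM CaCl₂, 10 mM MgCl₂, 0.5% BSA, pH 7.4, final volume 0.2 mL, 4 °C for 16-19 h. Samples filtered on PEI-soaked GF/C, washed with ice-cold Tris-HCl and gamma counted. Nonspecific binding defined with 1000 nM triptorelin.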

DU-145 = experiment: Antiproliferative activity against human DU145 cells measured after 72 hrs by MTT assay; type: functional, cell-based; conditions: DU-145, 72 h
Outline: (§1)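 Cells (RPMI for DU145, PC3, MDA-MB-231; DMEM for MCF7; 10% FBS, 37 °C, 5% CO₂) plated at 5 x 10³/well. After 24 h, medium replaced with compound at 10-40,000 nM for 72 h. MTT 0.3 mg/mL in PBS for 3 h, formazan dissolved in DMSO, OD at 570 nm with 690 nm reference. IC50 from four-parameter logistic fit; three experiments in triplicate.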

PC-3 = experiment: Antiproliferative activity against human PC3 cells measured after 72 hrs by MTT assay; type: functional, cell-based; conditions: PC-3, 72 h; outline: as §1
MDA-MB-231 = experiment: Antiproliferative activity against human MDA-MB-231 cells measured after 72 hrs by MTT assay; type: functional, cell-based; conditions: MDA-MB-231, 72 h; outline: as §1
MCF7 = experiment: Antiproliferative activity against human MCF7 cells measured after 72 hrs by MTT assay; type: functional, cell-based; conditions: MCF7, 72 h; outline: as §1
[2] = Stability of the compound in RPMI medium at 1 uM measured after 72 hrs by LC-MS/MS analysis; type: physicochemical
Outline: (§2)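 Conjugates at 1 µΜ incubated at 37 °C in RPMI with 10% FBS and 1% P/S. Triplicate samples taken at 0, 1, 2, 4, 8, 24, 48 and 72 h, mixed with initial mobile phase, stored at -80 °C. Analysed by LC-MS/MS.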

[3] = Stability of the compound in human plasma at 1 ug/ml measured up to 4 hrs by LC-MS/MS analysis; type: ADME, cell-free
Outline: (§3)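 Human plasma spiked with conjugate at 1 µg/mL. Triplicate 50 µL samples taken at 0, 0.08, 0.5, 1 and 4 h, mixed with 150 µL acetonitrile and stored at -80 °C. Intact conjugate and released gemcitabine followed.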

[4] = Prodrug activation in human plasma assessed as gemcitabine release at 1 ug/ml measured up to 4 hrs by LC-MS/MS analysis; type: cell-free; outline: as §3
[5] = Drug level in C57BL/6N mouse blood at 10 mg/kg, ip measured after 15 mins by LC-MS/MS analysis; type: ADME, organism-based; conditions: whole blood, read-out: Drug uptake
Outline: (§4)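 Male C57BL/6N mice, 8-12 weeks old, fasted overnight (n = 5/group), given conjugate 10 mg/kg (6.3 µmol/kg) IP in saline. Serial tail bleeds of 10 µL at 0.25, 0.5, 1, 2, 4, 6 and 8 h into 0.1 M citric acid, pH 4.5. Stored at -80 °C, processed by protein precipitation and evaporation. Conjugate, gemcitabine and dFdU measured.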

[6] = Drug level in C57BL/6N mouse blood at 10 mg/kg, ip measured after 30 mins by LC-MS/MS analysis; type: ADME, organism-based; conditions: whole blood, read-out: Drug uptake; outline: as §4
[7] = Prodrug activation in C57BL/6N mouse blood assessed as dFdU release at 10 mg/kg, ip measured up to 8 hrs by LC-MS/MS analysis; type: organism-based; conditions: in vivo; outline: as §4
[8] = AUC (1 to 8 hrs) in human DU145 cells assessed per million cells at 10 uM by LC-MS/MS analysis; type: ADME, cell-based; set-up: time 1-8 hr, dose 10 uM; conditions: du-145, 10 µM
Outline: (§5)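 DU145 cells seeded at 2 x 10⁶ cells/well and exposed to 10 µΜ compound for 1, 4 or 8 h. Medium removed, cells washed twice with ice-cold PBS, lysed in ice-cold MeCN-water (3:2) by scraping, then vortexed, sonicated and spun 3 min at 16,060 g. Conjugate, gemcitabine and dFdU quantified per 10⁶ cells.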

[9] = Prodrug activation in human DU145 cells assessed as gemcitabine release at 10 uM measured after 8 hrs by LC-MS/MS analysis; type: cell-based; conditions: du-145, 8 h; outline: as §5
[10] = Prodrug activation in human DU145 cells assessed as dFdU release at 10 uM measured after 8 hrs by LC-MS/MS analysis; type: cell-based; conditions: du-145, 8 h; outline: as §5
[11] = Cmax in human DU145 cells assessed per million cells at 10 uM measured after 4 hrs by LC-MS/MS analysis; type: ADME, cell-based; set-up: dose 10 uM; conditions: du-145, 4 h; outline: as §5
[12] = Stability of the compound in RPMI medium assessed as compound degradation at 1 uM measured <24 hrs by LC-MS/MS analysis; type: physicochemical; conditions: read-out: Drug degradation; outline: as §2
[13] = Prodrug activation in C57BL/6N mouse blood assessed as gemcitabine release at 10 mg/kg, ip measured up to 8 hrs by LC-MS/MS analysis; type: organism-based; conditions: in vivo; outline: as §4
[14] = Prodrug activation in C57BL/6N mouse blood assessed as gemcitabine release at 10 mg/kg, ip measured after 30 mins by LC-MS/MS analysis; type: organism-based; conditions: in vivo, 0.5 h; outline: as §4
[15] = Prodrug activation in C57BL/6N mouse blood assessed as dFdU release at 10 mg/kg, ip measured after 1 hr by LC-MS/MS analysis; type: organism-based; conditions: in vivo; outline: as §4

IC50 [1] [nM]	IC50 (DU-145) [nM]	IC50 (PC-3) [nM]	IC50 (MDA-MB-231) [nM]	IC50 (MCF7) [nM]	Stability [2]	Stability [3]	Drug metabolism [4]	concentration at 0.25 h [5] [ng/mL]	concentration at 0.5 h [6] [ng/mL]	Drug metabolism [7]	AUC [8] [ng/10^6 cells × hr]	Drug metabolism [9]	Drug metabolism [10]	Cmax [11]	degraded at 24 h, 1 µM [12] [%]	Drug metabolism [13]	Drug metabolism [14] [ng/mL]	Drug metabolism [15] [ng/mL]	Compound
0.69	> 40000	> 40000	> 40000	621	Stable	Stable	Metabolite_Notdetected	4000	4000	Metabolite_Notdetected	62.8	Metabolite_Notdetected	Metabolite_Notdetected	–	–	–	–	–	CC(C)C[C@H](NC(=O)[C@@H](CCCCNC(=O)OC[C@H]1O[C@@H](n2ccc(N)nc2=O)C(F)(F)[C@@H]1O)NC(=O)[C@H](Cc1ccc(O)cc1)NC(=O)[C@H](CO)NC(=O)[C@H](Cc1c[nH]c2ccccc12)NC(=O)[C@H](Cc1cnc[nH]1)NC(=O)[C@@H]1CCC(=O)N1)C(=O)N[C@@H](CCCNC(=N)N)C(=O)N1CCC[C@H]1C(=O)NCC(N)=O
0.11	9760	> 40000	> 40000	449	Stable	Stable	Metabolite_Notdetected	4000	5000	Metabolite_Notdetected	88.7	Metabolite_Notdetected	Metabolite_Notdetected	15 ng/10^6 cells in 4 h	–	–	–	–	CC(C)C[C@H](NC(=O)[C@@H](CCCCNC(=O)O[C@@H]1[C@@H](CO)O[C@@H](n2ccc(N)nc2=O)C1(F)F)NC(=O)[C@H](Cc1ccc(O)cc1)NC(=O)[C@H](CO)NC(=O)[C@H](Cc1c[nH]c2ccccc12)NC(=O)[C@H](Cc1cnc[nH]1)NC(=O)[C@@H]1CCC(=O)N1)C(=O)N[C@@H](CCCNC(=N)N)C(=O)N1CCC[C@H]1C(=O)NCC(N)=O
10.5	> 40000	> 40000	> 40000	> 40000	–	–	–	–	–	–	–	–	–	–	–	–	–	–	CC(C)C[C@H](NC(=O)[C@@H](CCCCN)NC(=O)[C@H](Cc1ccc(O)cc1)NC(=O)[C@H](CO)NC(=O)[C@H](Cc1c[nH]c2ccccc12)NC(=O)[C@H](Cc1cnc[nH]1)NC(=O)[C@@H]1CCC(=O)N1)C(=O)N[C@@H](CCCNC(=N)N)C(=O)N1CCC[C@H]1C(=O)NCC(N)=O
2.4	684	937	2390	55.5	–	Unstable	Metabolite_Detected	–	–	–	38.6	Metabolite_Detected	Metabolite_Notdetected	8 ng/10^6 cells	100	Metabolite_Detected	300	500	CC(C)C[C@H](NC(=O)[C@@H](CCCCNC(=O)CCCCCNC(=O)CCC(=O)OC[C@H]1O[C@@H](n2ccc(N)nc2=O)C(F)(F)[C@@H]1O)NC(=O)[C@H](Cc1ccc(O)cc1)NC(=O)[C@H](CO)NC(=O)[C@H](Cc1c[nH]c2ccccc12)NC(=O)[C@H](Cc1cnc[nH]1)NC(=O)[C@@H]1CCC(=O)N1)C(=O)N[C@@H](CCCNC(=N)N)C(=O)N1CCC[C@H]1C(=O)NCC(N)=O
–	213	416	1570	38	–	–	–	–	3	–	–	–	–	–	–	–	–	–	Nc1ccn([C@@H]2O[C@H](CO)[C@@H](O)C2(F)F)c(=O)n1 [GEMCITABINE]

Reference: ChEMBL document CHEMBL4400527, “Development of bioactive gemcitabine-D-Lys6-GnRH prodrugs with linker-controllable drug release rate and enhanced biopharmaceutical profile” (Eur J Med Chem, 2019)
